We go through 37 variants from the RNAGym collection of RNA variant scans (doi:10.1126/science.aae0568).

First the molecules themselves.
B1: tRNA (parent)
chain: GUUCCGUUGGCGUAAUGGUAACGCGUCUCCCUCCUAAGGAGAAGACUGCGGGUUCGAGUCCCGUACGGAACG

This sample holds only a part of the variants without activity.

The variants in the data set derive from B1. Kind of data set: yeast fitness relative to wild type (ratio to wild type); higher = fitter; tRNA-Arg(CCU), competitive growth, 37 C, YPD. The procedure, abridged: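 Amplicons of the tRNA-Arg(CCU) gene were sequenced, 100-nucleotide paired-end, from the start population and from each end population of a pooled yeast competition. The competition, in six parallel replicates, lasted 24 hours in YPD at 37°C. Fitness relative to wild type was calculated from changes in genotype frequencies. Genotypes had to have ≥ 100 starting reads, and estimates < 0.5 were set to 0.5.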
For the variant GUUCCGUUGGCGUAAGGGUAACGCGUCUCCCUCCUAAGGAGAAGACUGCGGGUUGGAGUCCCGUACGGAACG, the yeast fitness is 0.544.

As to GUUCCGUUGGCGUAAGGGUAACGCGUCUCCCUCCUAAGGAGAAGACUGCGGGUUUGAGUCCCGUACGGAACG, the yeast fitness was determined as 0.817. The result for GUUCCGUUGGCGUAAGGGUAACGCGUGUCCCUCCUAAGGAGAAGACUGCGGGUCCGAGUCCCGUACGGAACG reads 0.633; that for GUUCCGUUGGCGUAAGGGUAACGCGUCUCCGUCCUAAGGAGAAGACUGCGGGUUCGAGUCCCCUUCGGAACG, at most 0.5.

On to GUUCCGUUGGCGUAAGGGUAACGGGACUCCCUCCUAAGGAGAAGACUGCAGGUUCGAGUCCCGUACGGAACG, for which the yeast fitness came out at 0.581. Then GUUCCGUUGGCGUAAGGGUAACGCGUCUCCCUCCUAAGGAGAAGAAUGCGGGUUCGAGUCCCGUAAGGAACG, with at most 0.5; and GUUCCGUUGGCGUAAGGGUAACGCGUCUCCCUCCUAAGGAGAAGACUGCGGGUUCGAGUCCCGUACGGAGCG, with 1.03; and GUUCCGUUGGCGUAAGGGUAACGCGUCUCCCUCCUAAGGAGAAGACUGCGGGUUCGAGUCCCGUACGGACCG, with 0.911. Then GUUCCGUUGGCGUAAGGGUAACGCGUCUCCCUCUUAAGGAGAAGACUGCGGGUUCGAGUCCCGUACGGAACG, with 0.63; and GUUCCGUUGGCGUAAGGGUAACGCGUCUCCCUCCUAAGGAGAAGACUGCGGGUUUGAGUCCCGUACCGAACG, with at most 0.5; and GUUCCGUUGGCGUAAGGGUAACGUGUCUGCCUCCCAAGGAGAAGACUGCAGGUUCGAGUCCAGUACGGAACG, with at most 0.5. For the variant GUUCCGUUGGCGUAAGGGUAACGCGUCUCACUCCUAAGGAGAAGACUGCGGGUUCGAGUCCCGUGCGGAACG, the yeast fitness turned out to be 0.564. For GUUCCGUUGGCGUAAGGGUAACGCGUCUCCCUCCUAAGGAGAAGACUGUGGAUUCGAGUCCCAUACGGAACG, the yeast fitness was found to be 0.632. With GUUCCGUUGGCGUAAGGGUAACGUGUCUGCCUCCCAAGGAGAAGACUGCAGGUUCGAGUCCCGUAUGGAACG, the yeast fitness was at most 0.5. Then GUUCCGUUGGCGUAAGGGUAAGGCGUCUCCCUCCUAAGGAGAAGACUGCGGGUUCGAGUCCCGUACCGAACG, with 0.709; and GUUCCGUUGGCGUAAGGGUAACGCGUCUCCUUCCUAAGGAGAAGACUGCGGGUUCGAAUCCCGUACGGAACG, with 0.633. The result for GUUCCGUUGGCGUAAGGGUAACGCGUCUCCCUCCUAAGGAGAAGACUGUGGGUUCGAGUAACGUACGGAACG reads at most 0.5; that for GUUCCGUUGGCGUAAGGGUAACGCGUCUCCCUCCUAAGGAGAAGAUUGCGGGUUCGAGUCCCGUACGGCACG, 1.07; that for GUUCCGUUGGCGUAAGAGUAACGCGUCUCCCUACUAAGGAGAAGACUGCGGGUUCGAGUCCCGUACGGAACG, 0.539. Then GUUCCGUUGGCGUAAGGGUAACGCGUCUCCCUCCUAAGGAGAAAACUGCGGGUUCAAGUCCCGUACGGAACG, with 0.663; and GUUCCGUUGGCGUAAGGGUAACGCGUCUCCCUCUUAAGGAGAAGACUGCGGGUUCGAGUACCGUACGGACCG, with at most 0.5; and GUUCCGUUGGCGUAAGGGUAACGGGUCUCCCUCCUAAGGAGAAGACUGCGGGUUCGAGACCCGUACGGAACG, with at most 0.5. As for GUUCCGUUGGCGUAAGGGUAACGGGUAUCCCUCCUAAGGAGAAGACUGCGGGUUCGAGUCCCGUACGGAACG, the yeast fitness was at most 0.5. The result for GUUCCGUUGGCGUAAGGGUAACGCGUCUCCCUCCUAAGAAGAAGCCUGCGGGUUCGAGUCACGUACGGAACG reads 0.617; that for GUUCCGUUGGCGUAAGGGUAACACGUCUCCCUCCUAAGGCGAAGACUGCGGGUUCGAGUCCCGUACGGAACG, at most 0.5; that for GUUCCGUUGGCGUAAGGGUAACGCGUCUCCUUCCUAAGGAGUAGACUGCGGGUUCCAGUCCCGUACGGAACG, at most 0.5.

Regarding GUUCCGUUGGCGUAAGGGUAACGUGUCUGCCUCCUAAGGAGAAGACUGGGGGUUCGAGUCCCGUGCGGAACG, the yeast fitness is 0.601. The result for GUUCCGUUGGCGUAAGGGUAACGCGUCUCCCUCCUAAGGAGAAGACUACGGGUUCGAGUCCCGUACGAAACG reads 1.09; that for GUUCCGUUGGCGUAAGGGUAACGUGUCUCCCUCCUAAGGAGAAGACUGCGGGUUCGAGUCCCGUACGGAACG, 0.822; that for GUUCCGUUGGCGUAAGGGUAACGCGUCUCCCUCCUAAGGAGAAGACUGCGGGUUCUAGUCCCGUACGGAACG, 0.706.

Turning to GUUCCGUUGGCGUAAGGGUAACGCGUCUCCCUCCUAAGAAGAAGACUGCGGGUUCGAGUCGCGUACGGAACG, the yeast fitness was at most 0.5.

In the case of GUUCCGUUGGCGUAAGGGUAACGCGUCUCCCUCUUAAGGAGAAGAGUGCGGGUUCGAGACCCGUACGGAACG, the yeast fitness is at most 0.5. Then GUUCCGUUGGCGUAAGGGUAACGCGUCUCCAUCCUAAGGAGAAGACUGCGGGUUCGAGUCCCGUACGGAACG, with 0.985; and GUUCCGUUGGCGUAAGGGUAACGCGUCUCCCUCCUAAGGAGAAAACUGCGGGUUCGAGUCCCGUACGGAACG, with 0.994. The result for GUUCCGUUGGCGUAAGGGUAACGCGUCUCCCUCCUAAGAAGAAGCCUGCGGGUUCGAGUCCCGUACAGAACG reads at most 0.5.

For the variant GUUCCGUUGGCGUAAGGAUAUCGCGUCUCCCUCCUAAGGCGAAGACUGCGGGUUCGACUCCCGUCGGGAACG, the yeast fitness is at most 0.5.

Take GUUCCGUUGGCGUAAGGGUAACGCGUCUCCGUCCUAAGGAGAAGACUGCGGGUUCGAGUCCCGUAUGGAACG: the yeast fitness worked out at 0.586.
